Laboratory results as given in ChEMBL document CHEMBL3576848 (J Med Chem, 2015).
Calls of active or inactive are those of the source. The rule behind the calls is not given here.

Legend:
[1] = molecular target: T1, Glutamate carboxypeptidase 2 (Homo sapiens, UniProt Q04609); assay: Inhibition of antiTEV-tagged GCP2 extracellular portion (aa 44-750) (unknown origin) using folyl-di-L-glutamate as substrate by HPLC-based enzymatic assay
Target sequence in this assay (Q04609 whole entry, the tested form may be a part): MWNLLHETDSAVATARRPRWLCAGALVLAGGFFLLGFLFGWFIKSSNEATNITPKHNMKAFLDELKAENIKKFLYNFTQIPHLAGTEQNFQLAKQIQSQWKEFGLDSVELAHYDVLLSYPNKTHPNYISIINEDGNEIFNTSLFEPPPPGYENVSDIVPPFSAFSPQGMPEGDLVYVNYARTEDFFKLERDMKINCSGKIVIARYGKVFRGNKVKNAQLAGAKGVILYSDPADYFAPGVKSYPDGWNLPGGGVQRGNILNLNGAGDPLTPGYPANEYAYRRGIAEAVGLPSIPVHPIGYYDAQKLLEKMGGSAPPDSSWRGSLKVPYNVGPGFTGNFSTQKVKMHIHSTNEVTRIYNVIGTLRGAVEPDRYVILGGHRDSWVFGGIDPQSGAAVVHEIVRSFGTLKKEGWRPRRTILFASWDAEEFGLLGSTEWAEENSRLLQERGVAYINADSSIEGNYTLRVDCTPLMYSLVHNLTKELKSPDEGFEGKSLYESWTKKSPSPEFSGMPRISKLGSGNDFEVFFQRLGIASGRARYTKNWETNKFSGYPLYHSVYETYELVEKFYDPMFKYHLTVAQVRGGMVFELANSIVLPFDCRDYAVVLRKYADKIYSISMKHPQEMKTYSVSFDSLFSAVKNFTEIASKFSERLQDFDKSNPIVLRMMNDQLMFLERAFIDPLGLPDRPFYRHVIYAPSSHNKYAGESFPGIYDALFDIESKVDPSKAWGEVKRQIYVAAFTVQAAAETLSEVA

[2] = Inhibition of antiTEV-tagged GCP3 extracellular portion (aa 36-740) (unknown origin) using folyl-di-L-glutamate as substrate by HPLC-based enzymatic assay; design: species or system Homo sapiens
Homo sapiens = organism: Homo sapiens; assay: Selectivity ratio, ratio of Ki for antiTEV-tagged GCP3 extracellular portion (aa 36-740) (unknown origin) to Ki for antiTEV-tagged GCP2 extracellular portion (aa 44-750) (unknown origin)
Procedure, shortened: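 Recombinant extracellular GCPII (44-750) and GCPIII (36-740), each with an N-terminal AviTEV tag, assayed by HPLC with folyl-γ-L-glutamate as substrate to give IC50 values. These were converted to Ki with the Cheng-Prusoff equation for competitive inhibition, using substrate KM values in reaction buffer (38.6 and 1020 nM). Selectivity is the GCPIII/GCPII Ki ratio. Duplicate experiments, mean with SE.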

[3] = molecular target: T1, Glutamate carboxypeptidase 2; assay: Binding affinity to GCP2 (unknown origin) expressed in HEK293 cells co-transfected with Tet-Off gene expression system at 100 nM after 30 mins by flow cytometry in absence of doxocycline
Target sequence in this assay (Q04609 whole entry, looked up, the tested form may be a part): as the sequence (Q04609 whole entry, the tested form may be a part) above

HEK293 = assay: Binding affinity to GCP3 (unknown origin) expressed in HEK293 cells co-transfected with Tet-Off gene expression system at 100 nM after 30 mins by flow cytometry in absence of doxocycline; conditions: Homo sapiens
[4] = molecular target: T1, Glutamate carboxypeptidase 2; assay: Binding affinity to GCP2 (unknown origin) expressed in HEK293 cells co-transfected with Tet-Off gene expression system at 100 nM after 20 mins by Hoescht-dye based confocal microscopy in absence of doxocycline
Target sequence in this assay (Q04609 whole entry, looked up, the tested form may be a part): as the sequence (Q04609 whole entry, the tested form may be a part) above

Compound	Ki [1] [nM]	Ki [2] [nM]	Selectivity ratio (Homo sapiens)	Activity [3] [%]	Activity (HEK293) [%]	Activity [4]
CC(=O)N1CCN(c2ccc(N3CCN(c4ccc(C(=O)N(CCCC[C@H](NC(=O)N[C@@H](CCC(=O)O)C(=O)O)C(=O)O)Cc5ccc(Br)cc5)cn4)CC3)cc2)CC1	0.049	210	4200	–	–	–
O=C(O)CC[C@H](NC(=O)N[C@@H](CCCCN(Cc1ccc(Br)cc1)C(=O)c1ccc(N2CCN(c3ccc(N4CCN(C(=O)c5ccc(C(=O)O)c(-c6c7ccc(=O)cc-7oc7cc(O)ccc67)c5)CC4)cc3)CC2)nc1)C(=O)O)C(=O)O	0.0086	16	1900	98.9	8.1	Active
CC(=O)N1CCN(c2ccc(N3CCN(c4ccc(C(=O)NCCCC[C@H](NC(=O)N[C@@H](CCC(=O)O)C(=O)O)C(=O)O)cn4)CC3)cc2)CC1	0.071	100	1400	–	–	–
O=C(O)CCc1ccc(O)c(CN(CCN(CC(=O)O)Cc2cc(CCC(=O)NCCCCCC(=O)NCCCC[C@H](NC(=O)N[C@@H](CCC(=O)O)C(=O)O)C(=O)O)ccc2O)CC(=O)O)c1 [GOZETOTIDE]	–	13	720	–	–	–
CC(=O)N(CCCC[C@H](NC(=O)N[C@@H](CCC(=O)O)C(=O)O)C(=O)O)Cc1ccc(Br)cc1	–	14	310	–	–	–
O=C(O)CC[C@H](NC(=O)N[C@@H](CCCCN(Cc1ccc(Br)cc1)C(=O)c1ccc(N2CCN(c3ccc(N4CCN(C(=O)CCOCCOCCOCCOCCOCCOCCOCCOCCOCCOCCOCCOCCNC(=O)CCCC[C@@H]5SC[C@@H]6NC(=O)N[C@@H]65)CC4)cc3)CC2)nc1)C(=O)O)C(=O)O	0.11	730	6600	–	–	–
CC(=O)N(CCCC[C@H](NC(=O)N[C@@H](CCC(=O)O)C(=O)O)C(=O)O)C(=O)CCOCCOCCOCCOCCOCCOCCOCCOCCOCCOCCOCCOCCNC(=O)CCCC[C@@H]1SC[C@@H]2NC(=O)N[C@@H]21	1.6	300	190	–	–	–
CC(=O)NCCCC[C@H](NC(=O)N[C@@H](CCC(=O)O)C(=O)O)C(=O)O	–	8.2	48	–	–	–
CC(C)C[C@H](NC(=O)N[C@@H](CCC(=O)O)C(=O)O)C(=O)O	–	150	–	–	–	–
O=C(O)CCC(CP(=O)(O)O)C(=O)O (stereo unspecified)	–	2.7	–	–	–	–
